# Data: ChEMBL document CHEMBL5329156, “Discovery and development of novel substituted monohydrazides as potent antifungal agents” (RSC Med Chem, 2023)
# Active and inactive are the calls of the source. No cut-off for these calls is given here.
# What was measured:
# [Candida] auris [1] = Antifungal activity against Candida auris AR Bank # 0384 assessed as fungal growth inhibition by double dilution method; format: functional; settings: Candidozyma auris
# How it was run: (§1)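 Broth microdilution after CLSI M27-A3/M38-A2 with minor changes. Single colony grown overnight in YPD at 35 °C, 200 rpm. Compound final range 0.06-31.3 µg/mL; incubated 48 h at 35 °C.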
# Aspergillus fumigatus [2] = assay: Antifungal activity against Aspergillus fumigatus NRRL 6113 assessed as fungal growth inhibition by double dilution method; format: functional
# Nakaseomyces glabratus [3] = assay: Antifungal activity against Candida glabrata ATCC 22019 assessed as fungal growth inhibition by double dilution method; format: functional; how it was run: as §1
# Aspergillus fumigatus [4] = assay: Antifungal activity against Aspergillus fumigatus NRRL 163 assessed as fungal growth inhibition by double dilution method; format: functional
# Kodamaea ohmeri = assay: Antifungal activity against Kodamaea ohmeri AR Bank # 396 assessed as fungal growth inhibition by double dilution method; format: functional; how it was run: as §1
# Aspergillus nidulans = assay: Antifungal activity against Aspergillus nidulans ATCC 38163 assessed as fungal growth inhibition by double dilution method; format: functional
# Candida duobushaemulonii [5] = assay: Antifungal activity against Candida duobushaemulonii AR Bank # 394 assessed as fungal growth inhibition by double dilution method; format: functional; settings: Candidozyma duobushaemuli; how it was run: as §1
# Candida albicans [6] = assay: Antifungal activity against Candida albicans ATCC 64124 assessed as fungal growth inhibition by double dilution method; format: functional
# How it was run: (§2)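 Broth microdilution after CLSI M27-A3/M38-A2 with minor modifications. A single colony was grown overnight in YPD at 35 °C with shaking at 200 rpm. Cells were mixed 1:1 with compound (final 0.06-31.3 µg/mL, from DMSO stocks) and incubated 48 h at 35 °C.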
# [Candida] auris [7] = Antifungal activity against Candida auris AR Bank # 384 assessed as fungal growth inhibition by double dilution method; format: functional; settings: Candidozyma auris; how it was run: as §1
# Candida albicans [8] = assay: Antifungal activity against itraconazole/fluconazole susceptible Candida albicans ATCC MYA-2310 assessed as fungal growth inhibition by double dilution method; format: functional; how it was run: as §2
# Cryptococcus neoformans = assay: Antifungal activity against Cryptococcus neoformans ATCC MYA-895 assessed as fungal growth inhibition by double dilution method; format: functional; how it was run: as §1
# [Candida] auris [9] = Antifungal activity against Candida auris AR Bank # 386 assessed as fungal growth inhibition by double dilution method; format: functional; settings: Candidozyma auris; how it was run: as §1
# [Candida] auris [10] = Antifungal activity against Candida auris AR Bank # 390 assessed as fungal growth inhibition by double dilution method; format: functional; settings: Candidozyma auris; how it was run: as §1
# Candida albicans [11] = assay: Antifungal activity against Candida albicans ATCC 10231 assessed as fungal growth inhibition by double dilution method; format: functional; how it was run: as §1
# Candida albicans [12] = assay: Antifungal activity against itraconazole/fluconazole resistant Candida albicans ATCC 90819 assessed as fungal growth inhibition by double dilution method; format: functional; how it was run: as §2
# Aspergillus flavus = assay: Antifungal activity against Aspergillus flavus ATCC MYA-3631 assessed as fungal growth inhibition by double dilution method; format: functional
# Clavispora lusitaniae = assay: Antifungal activity against Clavispora lusitaniae AR Bank # 398 assessed as fungal growth inhibition by double dilution method; format: functional; how it was run: as §1
# Pichia kudriavzevii [13] = assay: Antifungal activity against Pichia kudriavzevii ATCC 6258 assessed as fungal growth inhibition by double dilution method; format: functional; how it was run: as §1
# [Candida] auris [14] = Antifungal activity against Candida auris AR Bank # 382 assessed as fungal growth inhibition by double dilution method; format: functional; settings: Candidozyma auris; how it was run: as §1
# Pichia kudriavzevii [15] = assay: Antifungal activity against Pichia kudriavzevii AR Bank # 397 assessed as fungal growth inhibition by double dilution method; format: functional; how it was run: as §1
# [Candida] auris [16] = Antifungal activity against Candida auris AR Bank # 387 assessed as fungal growth inhibition by double dilution method; format: functional; settings: Candidozyma auris; how it was run: as §1
# Aspergillus fumigatus [17] = assay: Antifungal activity against Aspergillus fumigatus NRRL 5109 assessed as fungal growth inhibition by double dilution method; format: functional
# Aspergillus terreus = assay: Antifungal activity against Aspergillus terreus ATCC MYA-3633 assessed as fungal growth inhibition by double dilution method; format: functional
# Candida duobushaemulonii [18] = assay: Antifungal activity against Candida duobushaemulonii AR Bank # 392 assessed as fungal growth inhibition by double dilution method; format: functional; settings: Candidozyma duobushaemuli; how it was run: as §1
# Candida duobushaemulonii [19] = assay: Antifungal activity against Candida duobushaemulonii AR Bank # 391 assessed as fungal growth inhibition by double dilution method; format: functional; settings: Candidozyma duobushaemuli; how it was run: as §1
# [Candida] auris [20] = Antifungal activity against Candida auris AR Bank # 381 assessed as fungal growth inhibition by double dilution method; format: functional; settings: Candidozyma auris; how it was run: as §1
# Saccharomyces cerevisiae [21] = assay: Antifungal activity against Saccharomyces cerevisiae AR Bank # 400 assessed as fungal growth inhibition by double dilution method; format: functional; how it was run: as §1
# [Candida] auris [22] = Antifungal activity against Candida auris AR Bank # 383 assessed as fungal growth inhibition by double dilution method; format: functional; settings: Candidozyma auris; how it was run: as §1
# [Candida] auris [23] = Antifungal activity against Candida auris AR Bank # 0390 assessed as fungal growth inhibition by double dilution method; format: functional; settings: Candidozyma auris; how it was run: as §1
# [Candida] auris [24] = Antifungal activity against Candida auris AR Bank # 388 assessed as fungal growth inhibition by double dilution method; format: functional; settings: Candidozyma auris; how it was run: as §1
# Candida albicans [25] = assay: Antifungal activity against itraconazole/fluconazole susceptible Candida albicans ATCC MYA-2876 assessed as fungal growth inhibition by double dilution method; format: functional; how it was run: as §2
# [Candida] haemuloni [26] = Antifungal activity against Candida haemulonii AR Bank # 395 assessed as fungal growth inhibition by double dilution method; format: functional; settings: Candidozyma haemuli; how it was run: as §1
# Candida albicans [27] = assay: Antifungal activity against itraconazole/fluconazole resistant Candida albicans ATCC MYA-1003 assessed as fungal growth inhibition by double dilution method; format: functional; how it was run: as §2
# [Candida] auris [28] = Antifungal activity against Candida auris AR Bank # 385 assessed as fungal growth inhibition by double dilution method; format: functional; settings: Candidozyma auris; how it was run: as §1
# Saccharomyces cerevisiae [29] = assay: Antifungal activity against Saccharomyces cerevisiae AR Bank # 399 assessed as fungal growth inhibition by double dilution method; format: functional; how it was run: as §1
# Candida albicans [30] = assay: Antifungal activity against itraconazole/fluconazole resistant Candida albicans ATCC MYA-1237 assessed as fungal growth inhibition by double dilution method; format: functional; how it was run: as §2
# Candida albicans [31] = assay: Antibiofilm activity against Candida albicans ATCC 10231 assessed as reduction in biofilm production at 1.96 to 3.9 microg/ml by biofilm formation assay; format: functional, organism-based; settings: dose 1.96-3.9 µg/ml
# [Candida] haemuloni [32] = Antifungal activity against Candida haemulonii AR Bank # 393 assessed as fungal growth inhibition by double dilution method; format: functional; settings: Candidozyma haemuli; how it was run: as §1
# [Candida] auris [33] = Antifungal activity against Candida auris AR Bank # 389 assessed as fungal growth inhibition by double dilution method; format: functional; settings: Candidozyma auris; how it was run: as §1
# Nakaseomyces glabratus [34] = assay: Antifungal activity against Candida glabrata ATCC 2001 assessed as fungal growth inhibition by double dilution method; format: functional; how it was run: as §1
# HEK293 = assay: Cytotoxicity against human HEK-293 cells assessed as reduction in cell viability at 31.3 microg/ml; format: toxicity, cell-based; settings: dose 31.3 µg/ml
# How it was run: (§3)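 Cells in DMEM with 10% FBS and 1% Pen/Strep, seeded at 10,000 cells/well and held overnight at 37 °C, 5% CO2. Compounds added at final 31.3-0.12 µg/mL (0.05% DMSO vehicle) for 24 h. Resazurin then added for 6 h; fluorescence read at ex 560/em 590. Triton X-100 1% as positive control; values normalized to vehicle. Run in quadruplicate.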
# J774.A1 = assay: Cytotoxicity against J774A.1 cells assessed as reduction in cell viability at 31.3 microg/ml; format: toxicity, cell-based; settings: mouse, dose 31.3 µg/ml; how it was run: as §3
compound,measurement,setting,value
O=C(NNc1cc(Cl)cc(Cl)c1)c1ccccn1,MIC,[Candida] auris [1],7.8 µg/mL
same,MIC,Aspergillus fumigatus [2],> 31.3 µg/mL
same,MIC,Nakaseomyces glabratus [3],1.95 µg/mL
same,MIC,Aspergillus fumigatus [4],> 31.3 µg/mL
same,MIC,Kodamaea ohmeri,0.49 µg/mL
same,MIC,Aspergillus nidulans,0.49 µg/mL
same,MIC,Candida duobushaemulonii [5],0.49 µg/mL
same,MIC,Candida albicans [6],1.95 µg/mL
same,MIC,[Candida] auris [7],7.8 µg/mL
same,MIC,Candida albicans [8],1.95 µg/mL
same,MIC,Cryptococcus neoformans,0.49 µg/mL
same,MIC,[Candida] auris [9],0.98 µg/mL
same,MIC,[Candida] auris [10],3.9 µg/mL
same,MIC,Candida albicans [11],0.24 µg/mL
same,MIC,Candida albicans [12],0.98 µg/mL
same,MIC,Aspergillus flavus,> 31.3 µg/mL
same,MIC,Clavispora lusitaniae,3.9 µg/mL
same,MIC,Pichia kudriavzevii [13],0.98 µg/mL
same,MIC,[Candida] auris [14],0.98 µg/mL
same,MIC,Pichia kudriavzevii [15],0.49 µg/mL
same,MIC,[Candida] auris [16],0.98 µg/mL
same,MIC,Aspergillus fumigatus [17],> 31.3 µg/mL
same,MIC,Aspergillus terreus,1.95 µg/mL
same,MIC,Candida duobushaemulonii [18],0.98 µg/mL
same,MIC,Candida duobushaemulonii [19],0.98 µg/mL
same,MIC,[Candida] auris [20],3.9 µg/mL
same,MIC,Saccharomyces cerevisiae [21],3.9 µg/mL
same,MIC,[Candida] auris [22],1.95 µg/mL
same,MIC,[Candida] auris [23],1.95 µg/mL
same,MIC,[Candida] auris [24],3.9 µg/mL
same,MIC,Candida albicans [25],1.95 µg/mL
same,MIC,[Candida] haemuloni [26],0.24 µg/mL
same,MIC,Candida albicans [27],1.95 µg/mL
same,MIC,[Candida] auris [28],1.95 µg/mL
same,MIC,Saccharomyces cerevisiae [29],3.9 µg/mL
same,MIC,Candida albicans [30],3.9 µg/mL
same,Activity,Candida albicans [31],inactive
same,MIC,[Candida] haemuloni [32],0.24 µg/mL
same,MIC,[Candida] auris [33],1.95 µg/mL
same,MIC,Nakaseomyces glabratus [34],7.8 µg/mL
C[C@@H]1[C@H](O)[C@@H](C)/C=C/C=C/C=C/C=C/C=C/C=C/C=C/[C@H](O[C@@H]2O[C@H](C)[C@@H](O)[C@H](N)[C@@H]2O)C[C@@H]2O[C@](O)(C[C@@H](O)C[C@@H](O)[C@H](O)CC[C@@H](O)C[C@@H](O)CC(=O)O[C@H]1C)C[C@H](O)[C@H]2C(=O)O [AMPHOTERICIN B],MIC,[Candida] auris [1],1.95 µg/mL
same,MIC,Aspergillus fumigatus [2],1.95 µg/mL
same,MIC,Nakaseomyces glabratus [3],0.98 µg/mL
same,MIC,Aspergillus fumigatus [4],0.98 µg/mL
same,MIC,Kodamaea ohmeri,1.95 µg/mL
same,MIC,Aspergillus nidulans,15.6 µg/mL
same,MIC,Candida duobushaemulonii [5],0.98 µg/mL
same,MIC,Candida albicans [6],1.95 µg/mL
same,MIC,[Candida] auris [7],1.95 µg/mL
same,MIC,Candida albicans [8],0.98 µg/mL
same,MIC,Cryptococcus neoformans,7.8 µg/mL
same,MIC,[Candida] auris [9],0.98 µg/mL
same,MIC,[Candida] auris [10],1.95 µg/mL
same,MIC,Candida albicans [11],1.95 µg/mL
same,MIC,Candida albicans [12],0.98 µg/mL
same,MIC,Aspergillus flavus,31.3 µg/mL
same,MIC,Clavispora lusitaniae,3.9 µg/mL
same,MIC,Pichia kudriavzevii [13],0.98 µg/mL
same,MIC,[Candida] auris [14],0.98 µg/mL
same,MIC,Pichia kudriavzevii [15],0.49 µg/mL
same,MIC,[Candida] auris [16],0.98 µg/mL
same,MIC,Aspergillus fumigatus [17],0.98 µg/mL
same,MIC,Aspergillus terreus,3.9 µg/mL
same,MIC,Candida duobushaemulonii [18],7.8 µg/mL
same,MIC,Candida duobushaemulonii [19],7.8 µg/mL
same,MIC,[Candida] auris [20],0.98 µg/mL
same,MIC,Saccharomyces cerevisiae [21],1.95 µg/mL
same,MIC,[Candida] auris [22],1.95 µg/mL
same,MIC,[Candida] auris [23],1.95 µg/mL
same,MIC,[Candida] auris [24],1.95 µg/mL
same,MIC,Candida albicans [25],1.95 µg/mL
same,MIC,[Candida] haemuloni [26],3.9 µg/mL
same,MIC,Candida albicans [27],0.98 µg/mL
same,MIC,[Candida] auris [28],1.95 µg/mL
same,Activity,HEK293,Non-Toxic
same,MIC,Saccharomyces cerevisiae [29],15.6 µg/mL
same,MIC,Candida albicans [30],1.95 µg/mL
same,Activity,J774.A1,Non-Toxic
same,MIC,[Candida] haemuloni [32],15.6 µg/mL
same,MIC,[Candida] auris [33],1.95 µg/mL
same,MIC,Nakaseomyces glabratus [34],0.98 µg/mL
